Results from ChEMBL document CHEMBL1124753, “Hydroxyethylamine analogues of the p17/p24 substrate cleavage site are tight-binding inhibitors of HIV protease” (J Med Chem, 1990).
*1 amine or outer side, *2 acyl side, *3 side chain or, on linkers, in order; H or OH if unused. Where a SMILES comes first, the peptide text is derived from it. [ ]: non-standard residue; d: D form. The star is where a group is joined. Phe(ψ(S)CH(OH)CH2N)Pro = O=C([C@@H]1CCCN1C[C@H](O)[C@H](Cc1ccccc1)N[*:1])[*:2]; Ahppa(3S,4S) = O=C(C[C@H](O)[C@H](Cc1ccccc1)N[*:1])[*:2]; X1 = CC(C)C[C@H](N[*:1])[C@@H](O)CN1CCC[C@H]1C(=O)[*:2]; X2 = O=C([C@@H]1CCCN1C[C@H](Cc1ccccc1)N[*:1])[*:2]; Sta = CC(C)C[C@H](N)[C@@H](O)CC(=O)O; Boc = CC(C)(C)OC(=O)*

target: T1, Human immunodeficiency virus type 1 protease (Human immunodeficiency virus 1, UniProt Q72874); test: Inhibitory activity against HIV Protease was measured at pH 6.4 and 37 degrees C
Outline: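 Recombinant HIV protease expressed in E. coli; substrate Ac-Thr-Ile-Met-Gln-Arg-NH2 varied 0.5–10 mM. Inhibitor added in DMSO (final 1–3%), preincubated with enzyme 10 min before substrate started the reaction. Initial rates by HPLC and fluorometric assays. Ki from fitting initial velocities to the competitive inhibition equation; each is the average of three or more independent determinations.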

Structure (SMILES)	Ki [nM]
CC[C@H](C)[C@H](NC(=O)[C@@H]1CCCN1C[C@H](O)[C@H](CC(C)C)NC(=O)[C@H](CC(N)=O)NC(=O)[C@H](CC(C)C)NC(C)=O)C(=O)OC	> 10000
CC[C@H](C)[C@H](NC(=O)[C@@H]1CCCN1C[C@H](O)[C@H](CC(C)C)NC(=O)[C@H](CC(N)=O)NC(=O)[C@H](CC(C)C)NC(=O)[C@H](CO)NC(C)=O)C(=O)OC (Ac-SLN[X1]I-OMe)	980
CC[C@H](C)[C@H](NC(=O)C[C@H](O)[C@H](Cc1ccccc1)NC(=O)[C@H](CC(N)=O)NC(=O)[C@H](CC(C)C)NC(=O)[C@H](CO)NC(C)=O)C(=O)N[C@H](C(=O)OC)C(C)C (Ac-SLN[Ahppa(3S,4S)]IV-OMe)	8000
CC[C@H](C)[C@H](NC(=O)[C@@H]1CCCN1C[C@H](O)[C@H](CC(C)C)NC(=O)[C@H](CC(N)=O)NC(=O)[C@H](CC(C)C)NC(=O)[C@H](CO)NC(C)=O)C(=O)N[C@H](C(=O)OC)C(C)C (Ac-SLN[X1]IV-OMe)	118

target: T1, Human immunodeficiency virus type 1 protease; test: Inhibition of HIV protease at pH 6.4, 37 degree C

Structure (SMILES)	Ki [nM]
COC(=O)[C@@H](NC(=O)[C@@H](NC(=O)CNC[C@H](O)[C@H](Cc1ccccc1)NC(=O)[C@H](C)NC(=O)[C@H](C)N)C(C)C)C(C)C	18
CC[C@H](C)[C@H](NC(=O)C[C@H](O)[C@H](CC(C)C)NC(=O)[C@H](CC(N)=O)NC(=O)[C@H](CC(C)C)NC(=O)[C@H](CO)NC(C)=O)C(=O)N[C@H](C(=O)OC)C(C)C (Ac-SLN[Sta]IV-OMe)	1060
CC[C@@H](C)[C@H](NC(=O)[C@@H]1CCCN1C[C@@H](O)[C@H](Cc1ccccc1)NC(=O)[C@H](CC(N)=O)NC(=O)[C@H](CC(C)C)NC(C)=O)C(=O)N[C@H](C(=O)OC)C(C)C	21
CC[C@H](C)[C@H](NC(=O)C[C@H](O)[C@H](Cc1ccccc1)NC(=O)[C@H](CC(N)=O)NC(=O)[C@H](CC(C)C)NC(=O)[C@H](CO)NC(=O)OC(C)(C)C)C(=O)N[C@H](C(=O)OC)C(C)C (Boc-SLN[Ahppa(3S,4S)]IV-OMe)	2640
CC[C@H](C)[C@H](NC(=O)[C@@H]1CCCN1C[C@H](O)[C@H](CC(C)C)NC(=O)[C@H](CC(N)=O)NC(=O)[C@H](CC(C)C)NC(C)=O)C(=O)N[C@H](C(=O)OC)C(C)C (Ac-LN[X1]IV-OMe)	21
CC[C@H](C)[C@H](NC(=O)[C@H](Cc1ccccc1)NC[C@H](O)[C@H](Cc1ccccc1)NC(=O)OC(C)(C)C)C(=O)N[C@@H](Cc1ccccc1)C(=O)OC	0.6
CC(=O)N[C@@H](CO)C(=O)N[C@@H](CCC(N)=O)C(=O)N[C@@H](CC(N)=O)C(=O)N[C@@H](Cc1ccccc1)CN1CCC[C@H]1C(=O)N[C@H](C(=O)N[C@H](C(N)=O)C(C)C)C(C)C (Ac-SQN[X2]VV-NH2)	13000
CC[C@H](C)[C@H](NC(=O)[C@@H]1CCCN1C[C@H](O)[C@H](Cc1ccccc1)NC(=O)[C@H](CC(N)=O)NC(=O)[C@H](CC(C)C)NC(=O)[C@H](CO)NC(C)=O)C(=O)OC (Ac-SLN[Phe(ψ(S)CH(OH)CH2N)Pro]I-OMe)	420
COC(=O)[C@@H](NC(=O)[C@@H](NC(=O)C[C@H](O)[C@H](Cc1ccccc1)NC(=O)[C@H](CC(N)=O)NC(=O)[C@H](CCC(N)=O)NC(=O)[C@H](CO)NC(C)=O)C(C)C)C(C)C (Ac-SQN[Ahppa(3S,4S)]VV-OMe)	39000
CC[C@H](C)[C@H](NC(=O)[C@@H]1CCCN1C[C@H](O)[C@H](Cc1ccccc1)NC(=O)[C@H](CC(N)=O)NC(=O)[C@H](CC(C)C)NC(=O)[C@H](CO)NC(C)=O)C(=O)N[C@H](C(=O)OC)C(C)C (Ac-SLN[Phe(ψ(S)CH(OH)CH2N)Pro]IV-OMe)	0.66
